In ChEMBL document CHEMBL1629528 (J Med Chem, 2010):
Active and inactive are the calls of the source. The rule behind the calls is not given here.

Columns and labels:
[1] = molecular target: T1, 5-hydroxytryptamine receptor 1A (Homo sapiens, UniProt P08908); assay: Displacement of [3H]WAY100635 from human recombinant 5-HT1A receptor expressed in CHO cells; format: cell-based
T1 sequence (P08908 whole entry): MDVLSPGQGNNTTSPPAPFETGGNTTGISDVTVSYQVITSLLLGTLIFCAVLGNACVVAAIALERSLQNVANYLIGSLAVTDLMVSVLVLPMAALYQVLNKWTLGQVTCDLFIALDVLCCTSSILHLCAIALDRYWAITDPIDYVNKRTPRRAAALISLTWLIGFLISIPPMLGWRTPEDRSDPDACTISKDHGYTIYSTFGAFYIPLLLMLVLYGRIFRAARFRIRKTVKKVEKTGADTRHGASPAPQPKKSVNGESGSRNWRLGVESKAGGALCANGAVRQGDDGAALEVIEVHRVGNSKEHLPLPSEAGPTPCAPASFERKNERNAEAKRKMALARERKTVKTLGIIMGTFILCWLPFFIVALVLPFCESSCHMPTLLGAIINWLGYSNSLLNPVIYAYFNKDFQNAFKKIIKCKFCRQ

[2] = molecular target: T2, 5-hydroxytryptamine receptor 1A (Homo sapiens) (UniProt P08908); assay: Intrinsic activity at human recombinant 5-HT1A receptor expressed in HEK293 cells by [S35]GTPgammaS binding assay relative to 5-HT; format: functional, cell-based
T2 sequence (whole entry): T1 sequence (P08908 whole entry)
Procedure, shortened: (§1)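 [35S]-GTPγS binding in membranes from 10^6 cells (HEK293 for 5-HT1A; CHO for 5-HT1B, 5-HT1D), preincubated 30 min at 30 °C with compound in 20 mM HEPES pH 7.4, 3 mM MgCl2, 100 mM NaCl, 10 μM GDP, 0.2 mM ascorbate. 100 pM [35S]-GTPγS added, 30 min more at 30 °C; nonspecific with 20 μM GTPγS; filtration and scintillation counting.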

[3] = molecular target: Voltage-gated inwardly rectifying potassium channel KCNH2 (Homo sapiens, UniProt Q12809); assay: Displacement of [3H]dofetilide from human ERG by SPA
[4] = molecular target: 5-hydroxytryptamine receptor 6 (Homo sapiens, UniProt P50406); assay: Binding affinity to human recombinant 5-HT6 receptor by radioligand displacement assay
[5] = molecular target: T3, 5-hydroxytryptamine receptor 1D (Homo sapiens, UniProt P28221); assay: Inverse agonist activity at human recombinant 5-HT1D receptor expressed in CHO cells by [S35]GTPgammaS binding assay; format: functional, cell-based; procedure, shortened: as §1
D(2) dopamine receptor = D(2) dopamine receptor (Homo sapiens, UniProt P14416); assay: Binding affinity to human recombinant dopamine D2 receptor by radioligand displacement assay
[6] = molecular target: T4, 5-hydroxytryptamine receptor 1B (Homo sapiens, UniProt P28222); assay: Inverse agonist activity at human recombinant 5-HT1B receptor expressed in CHO cells by [S35]GTPgammaS binding assay; format: functional, cell-based; procedure, shortened: as §1
[7] = molecular target: 5-hydroxytryptamine receptor 2B (Homo sapiens, UniProt P41595); assay: Binding affinity to human recombinant 5-HT2B receptor by radioligand displacement assay
[8] = molecular target: 5-hydroxytryptamine receptor 2A (Homo sapiens, UniProt P28223); assay: Binding affinity to human recombinant 5-HT2A receptor by radioligand displacement assay
D(3) dopamine receptor = D(3) dopamine receptor (Homo sapiens, UniProt P35462); assay: Binding affinity to human recombinant dopamine D3 receptor by radioligand displacement assay
[9] = molecular target: T5, 5-hydroxytryptamine receptor 2C (Homo sapiens, UniProt P28335); assay: Binding affinity to human recombinant 5-HT2C receptor by radioligand displacement assay
T5 sequence (P28335 whole entry): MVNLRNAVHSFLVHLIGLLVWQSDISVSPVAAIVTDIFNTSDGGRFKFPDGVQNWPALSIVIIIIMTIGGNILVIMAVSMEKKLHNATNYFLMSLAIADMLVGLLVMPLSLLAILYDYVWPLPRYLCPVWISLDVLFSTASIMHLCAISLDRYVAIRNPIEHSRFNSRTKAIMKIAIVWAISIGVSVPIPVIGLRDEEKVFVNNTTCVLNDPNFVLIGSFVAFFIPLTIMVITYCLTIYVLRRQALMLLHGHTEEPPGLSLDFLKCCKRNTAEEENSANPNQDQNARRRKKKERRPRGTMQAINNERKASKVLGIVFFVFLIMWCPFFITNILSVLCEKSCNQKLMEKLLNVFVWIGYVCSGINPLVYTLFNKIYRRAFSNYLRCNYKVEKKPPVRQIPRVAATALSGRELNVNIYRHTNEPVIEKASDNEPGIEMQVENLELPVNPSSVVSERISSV

[10] = molecular target: T4, 5-hydroxytryptamine receptor 1B; assay: Displacement of [3H]5-HT from human recombinant 5-HT1B receptor expressed in CHO cells; format: cell-based
[11] = molecular target: 5-hydroxytryptamine receptor 7 (Homo sapiens, UniProt P34969); assay: Binding affinity to human recombinant 5-HT7 receptor by radioligand displacement assay
[12] = molecular target: Sodium-dependent serotonin transporter (Rattus norvegicus, UniProt P31652); assay: Inhibition of [3H]5-HT uptake at SERT in rat cortical synaptosomes; format: subcellular, Brain
[13] = molecular target: T3, 5-hydroxytryptamine receptor 1D; assay: Displacement of [3H]5-HT from human recombinant 5-HT1D receptor expressed in CHO cells; format: cell-based
[14] = molecular target: T4, 5-hydroxytryptamine receptor 1B; assay: Intrinsic activity at human recombinant 5-HT1B receptor expressed in CHO cells by [S35]GTPgammaS binding assay relative to 5-HT; format: functional, cell-based; procedure, shortened: as §1
[15] = molecular target: T3, 5-hydroxytryptamine receptor 1D; assay: Intrinsic activity at human recombinant 5-HT1D receptor expressed in CHO cells by [S35]GTPgammaS binding assay relative to 5-HT; format: functional, cell-based; procedure, shortened: as §1
Rattus norvegicus = assay: Inhibition of 8-OH-DPAT-induced hyperlocomotory activity in Sprague-Dawley rat administered orally 60 mins before 8-OH-DPATchallenge; format: functional
Procedure, shortened: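 Male Sprague-Dawley rats (250–350 g) dosed orally (5 mL/kg) at 0.03, 0.1 or 0.3 mg/kg or vehicle, 60 min before sc 8-OH-DPAT 0.2 mg/kg (2 mL/kg). Total distance travelled recorded by infrared sensors over 30 min immediately after; 8–9 rats per group.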

[16] = Plasma protein binding in dog at 1 ug/mL by equilibrium dialysis method
[17] = Plasma protein binding in human at 1 ug/mL by equilibrium dialysis method
Cytochrome P450 2C9 = Cytochrome P450 2C9 (Homo sapiens, UniProt P11712); assay: Inhibition of human recombinant CYP2C9
Cytochrome P450 2C19 = Cytochrome P450 2C19 (Homo sapiens, UniProt P33261); assay: Inhibition of human recombinant CYP219
[18] = molecular target: Alpha-1B adrenergic receptor (Rattus norvegicus, UniProt P15823); assay: Inhibition of rat adrenergic Alpha-1B receptor
[19] = molecular target: Alpha-1A adrenergic receptor (Rattus norvegicus, UniProt P43140); assay: Inhibition of rat adrenergic alpha1A receptor
Cytochrome P450 3A4 [20] = molecular target: T6, Cytochrome P450 3A4 (Homo sapiens, UniProt P08684); assay: Inhibition of CYP3A4 in human liver microsomes using nifedipine as probe
Cytochrome P450 3A4 [21] = molecular target: T6, Cytochrome P450 3A4; assay: Inhibition of human recombinant CYP3A4
Cytochrome P450 1A2 = Cytochrome P450 1A2 (Homo sapiens, UniProt P05177); assay: Inhibition of human recombinant CYP1A2
Cytochrome P450 3A4 [22] = molecular target: T6, Cytochrome P450 3A4; assay: Inhibition of CYP3A4 in human liver microsomes using atorvastatin as probe
Cytochrome P450 3A4 [23] = molecular target: T6, Cytochrome P450 3A4; assay: Inhibition of CYP3A4 in human liver microsomes using midazolam as probe
[24] = Protein binding in rat plasma at 1 ug/mL by equilibrium dialysis method
Cytochrome P450 2D6 = Cytochrome P450 2D6 (Homo sapiens, UniProt P10635); assay: Inhibition of human recombinant CYP2D6

Chain of 5-hydroxytryptamine receptor 6 (P50406 whole entry): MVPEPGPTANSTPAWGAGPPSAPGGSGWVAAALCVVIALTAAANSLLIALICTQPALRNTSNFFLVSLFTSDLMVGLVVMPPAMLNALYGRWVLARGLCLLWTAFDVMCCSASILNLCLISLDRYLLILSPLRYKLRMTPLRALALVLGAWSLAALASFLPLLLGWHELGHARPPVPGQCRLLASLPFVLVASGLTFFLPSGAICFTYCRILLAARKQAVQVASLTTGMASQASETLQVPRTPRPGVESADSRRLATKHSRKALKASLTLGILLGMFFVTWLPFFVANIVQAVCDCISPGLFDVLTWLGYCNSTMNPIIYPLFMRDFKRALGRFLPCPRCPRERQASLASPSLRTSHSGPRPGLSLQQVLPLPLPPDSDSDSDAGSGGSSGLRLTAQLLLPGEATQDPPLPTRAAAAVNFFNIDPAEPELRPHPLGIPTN
Chain of Voltage-gated inwardly rectifying potassium channel KCNH2 (Q12809 whole entry): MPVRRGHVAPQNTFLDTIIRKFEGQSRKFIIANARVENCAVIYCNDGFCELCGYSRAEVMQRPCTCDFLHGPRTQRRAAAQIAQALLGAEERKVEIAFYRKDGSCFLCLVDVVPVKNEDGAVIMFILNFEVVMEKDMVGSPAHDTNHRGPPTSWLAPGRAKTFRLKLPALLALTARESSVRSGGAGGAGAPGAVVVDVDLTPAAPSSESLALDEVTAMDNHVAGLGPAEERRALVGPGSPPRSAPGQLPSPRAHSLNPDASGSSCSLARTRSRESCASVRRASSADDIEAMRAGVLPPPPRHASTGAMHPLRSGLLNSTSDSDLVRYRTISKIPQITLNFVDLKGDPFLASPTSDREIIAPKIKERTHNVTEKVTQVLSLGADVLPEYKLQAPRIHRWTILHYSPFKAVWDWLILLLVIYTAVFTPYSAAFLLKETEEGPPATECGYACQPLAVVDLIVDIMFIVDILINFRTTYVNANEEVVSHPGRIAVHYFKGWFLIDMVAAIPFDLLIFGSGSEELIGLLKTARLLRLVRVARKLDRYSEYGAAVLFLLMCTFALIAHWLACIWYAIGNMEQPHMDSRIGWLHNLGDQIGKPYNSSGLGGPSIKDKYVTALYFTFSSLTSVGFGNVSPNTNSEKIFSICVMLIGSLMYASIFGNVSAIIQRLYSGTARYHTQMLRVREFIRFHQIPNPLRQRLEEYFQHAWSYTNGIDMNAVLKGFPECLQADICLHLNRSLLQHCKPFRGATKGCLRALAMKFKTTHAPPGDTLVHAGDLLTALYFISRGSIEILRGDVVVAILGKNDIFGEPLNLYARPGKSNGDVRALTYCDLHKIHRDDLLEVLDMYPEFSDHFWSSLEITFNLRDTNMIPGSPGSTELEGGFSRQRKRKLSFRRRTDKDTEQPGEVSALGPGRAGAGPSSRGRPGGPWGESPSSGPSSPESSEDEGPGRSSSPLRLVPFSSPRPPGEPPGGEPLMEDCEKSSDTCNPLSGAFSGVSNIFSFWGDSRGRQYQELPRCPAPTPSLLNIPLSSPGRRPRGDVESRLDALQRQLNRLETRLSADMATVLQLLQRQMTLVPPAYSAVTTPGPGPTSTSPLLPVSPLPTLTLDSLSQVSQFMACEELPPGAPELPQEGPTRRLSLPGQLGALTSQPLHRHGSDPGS
T4 sequence (P28222 whole entry): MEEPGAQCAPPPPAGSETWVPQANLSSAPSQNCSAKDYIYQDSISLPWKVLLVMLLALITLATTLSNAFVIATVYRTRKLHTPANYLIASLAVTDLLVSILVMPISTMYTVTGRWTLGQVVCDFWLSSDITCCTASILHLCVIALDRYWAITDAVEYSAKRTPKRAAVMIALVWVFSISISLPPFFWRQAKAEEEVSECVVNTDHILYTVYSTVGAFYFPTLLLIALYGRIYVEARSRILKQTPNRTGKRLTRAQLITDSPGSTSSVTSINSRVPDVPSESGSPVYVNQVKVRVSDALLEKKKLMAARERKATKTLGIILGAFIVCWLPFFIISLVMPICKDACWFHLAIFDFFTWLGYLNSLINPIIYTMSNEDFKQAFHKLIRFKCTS
T6 sequence (P08684 whole entry): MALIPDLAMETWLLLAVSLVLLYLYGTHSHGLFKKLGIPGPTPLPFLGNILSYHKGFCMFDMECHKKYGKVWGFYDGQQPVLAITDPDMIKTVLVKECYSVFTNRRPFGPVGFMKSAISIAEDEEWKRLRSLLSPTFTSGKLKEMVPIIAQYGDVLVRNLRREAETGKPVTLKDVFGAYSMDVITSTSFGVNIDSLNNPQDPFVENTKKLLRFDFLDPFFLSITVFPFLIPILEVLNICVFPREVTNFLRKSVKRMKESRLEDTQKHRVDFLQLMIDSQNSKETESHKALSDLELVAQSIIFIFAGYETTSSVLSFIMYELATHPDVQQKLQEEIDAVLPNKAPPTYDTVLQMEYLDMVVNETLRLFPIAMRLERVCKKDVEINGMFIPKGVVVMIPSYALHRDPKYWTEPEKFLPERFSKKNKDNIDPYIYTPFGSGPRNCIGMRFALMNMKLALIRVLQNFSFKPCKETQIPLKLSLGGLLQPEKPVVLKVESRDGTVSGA
T3 sequence (P28221 whole entry): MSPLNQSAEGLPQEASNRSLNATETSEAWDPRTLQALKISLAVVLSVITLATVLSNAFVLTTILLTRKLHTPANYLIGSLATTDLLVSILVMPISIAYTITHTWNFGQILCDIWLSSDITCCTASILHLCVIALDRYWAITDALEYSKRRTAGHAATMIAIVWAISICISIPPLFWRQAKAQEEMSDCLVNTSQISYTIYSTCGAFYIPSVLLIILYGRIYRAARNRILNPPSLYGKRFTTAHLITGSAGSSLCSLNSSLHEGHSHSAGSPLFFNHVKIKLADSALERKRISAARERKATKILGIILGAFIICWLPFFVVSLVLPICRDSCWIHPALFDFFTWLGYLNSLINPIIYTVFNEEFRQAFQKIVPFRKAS
Chain of 5-hydroxytryptamine receptor 7 (P34969 whole entry): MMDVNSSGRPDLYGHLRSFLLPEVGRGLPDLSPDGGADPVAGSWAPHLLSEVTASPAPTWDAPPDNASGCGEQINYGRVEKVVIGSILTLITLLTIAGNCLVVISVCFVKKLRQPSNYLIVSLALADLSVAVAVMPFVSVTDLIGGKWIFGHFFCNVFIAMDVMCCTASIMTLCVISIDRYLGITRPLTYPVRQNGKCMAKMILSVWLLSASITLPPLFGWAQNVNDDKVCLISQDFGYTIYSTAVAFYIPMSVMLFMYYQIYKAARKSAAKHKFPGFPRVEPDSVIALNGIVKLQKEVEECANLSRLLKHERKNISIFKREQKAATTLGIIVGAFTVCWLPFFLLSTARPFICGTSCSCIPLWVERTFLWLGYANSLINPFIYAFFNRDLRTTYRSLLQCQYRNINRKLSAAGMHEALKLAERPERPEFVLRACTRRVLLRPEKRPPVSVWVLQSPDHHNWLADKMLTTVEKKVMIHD
Chain of D(2) dopamine receptor (P14416 whole entry): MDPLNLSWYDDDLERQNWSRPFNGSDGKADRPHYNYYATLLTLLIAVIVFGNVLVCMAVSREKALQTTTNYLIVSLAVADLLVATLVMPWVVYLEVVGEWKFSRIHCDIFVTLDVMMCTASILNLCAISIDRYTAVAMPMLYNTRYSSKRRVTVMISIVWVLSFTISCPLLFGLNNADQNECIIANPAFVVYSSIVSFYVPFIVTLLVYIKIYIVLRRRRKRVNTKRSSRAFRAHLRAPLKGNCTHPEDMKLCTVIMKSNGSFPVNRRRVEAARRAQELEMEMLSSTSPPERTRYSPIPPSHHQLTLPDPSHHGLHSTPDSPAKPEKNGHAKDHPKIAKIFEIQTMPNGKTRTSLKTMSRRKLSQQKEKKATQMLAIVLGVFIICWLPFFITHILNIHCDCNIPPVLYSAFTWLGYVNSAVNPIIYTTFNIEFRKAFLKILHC
Chain of D(3) dopamine receptor (P35462 whole entry): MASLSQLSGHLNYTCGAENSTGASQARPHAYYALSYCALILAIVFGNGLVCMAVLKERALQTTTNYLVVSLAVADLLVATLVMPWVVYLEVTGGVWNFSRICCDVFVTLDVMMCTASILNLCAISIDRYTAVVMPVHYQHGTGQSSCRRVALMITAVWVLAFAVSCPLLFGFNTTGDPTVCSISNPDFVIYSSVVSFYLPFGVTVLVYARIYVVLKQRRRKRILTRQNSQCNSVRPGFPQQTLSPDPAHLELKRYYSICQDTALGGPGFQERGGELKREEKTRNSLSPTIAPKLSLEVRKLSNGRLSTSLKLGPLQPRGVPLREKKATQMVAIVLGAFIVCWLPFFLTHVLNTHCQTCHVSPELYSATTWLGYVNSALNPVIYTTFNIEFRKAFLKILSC
Chain of 5-hydroxytryptamine receptor 2B (P41595 whole entry): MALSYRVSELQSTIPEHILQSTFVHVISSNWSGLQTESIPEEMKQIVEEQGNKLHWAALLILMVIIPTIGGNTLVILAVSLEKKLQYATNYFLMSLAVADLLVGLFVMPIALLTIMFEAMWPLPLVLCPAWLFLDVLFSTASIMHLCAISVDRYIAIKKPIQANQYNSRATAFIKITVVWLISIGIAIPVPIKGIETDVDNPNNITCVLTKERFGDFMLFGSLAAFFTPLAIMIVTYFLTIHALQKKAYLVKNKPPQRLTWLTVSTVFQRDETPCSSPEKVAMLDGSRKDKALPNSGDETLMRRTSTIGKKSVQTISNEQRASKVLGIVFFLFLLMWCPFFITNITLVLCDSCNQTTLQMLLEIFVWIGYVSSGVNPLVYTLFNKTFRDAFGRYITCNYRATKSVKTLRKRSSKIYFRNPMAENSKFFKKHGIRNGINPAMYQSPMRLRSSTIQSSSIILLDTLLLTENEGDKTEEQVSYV

Row | SMILES | Ki [1] | Intrinsic activity [2] | Ki [3] | Ki [4] | Activity [5] | Ki (D(2) dopamine receptor) | Ki [7] | Ki [8] | Ki (D(3) dopamine receptor) | Ki [9] | Ki [10] | Ki [11] | Ki [12] | Ki [13] | Intrinsic activity [14] | Intrinsic activity [15] | inhibition (Rattus norvegicus) | further results
1 | CCNC(=O)Nc1cccc(CCN2CCN(c3cccc4nc(C)ccc34)CC2)c1 | 2 nM | 0 | 631 nM | > 6310 nM | Active | 316 nM | 398 nM | 316 nM | 126 nM | 794 nM | 1.26 nM | 39.8 nM | 501 nM | 0.158 nM | – | – | – | Activity [6]: Active
2 | Cc1ccc2c(N3CCN(CCc4cccc(NC(=O)Nc5ccccc5)c4)CC3)cccc2n1 | 3.98 nM | 0 | 316 nM | 316 nM | – | 79.4 nM | > 6310 nM | > 6310 nM | 31.6 nM | > 10000 nM | 3.16 nM | 79.4 nM | 2000 nM | 0.316 nM | 0 | 0 | – | –
3 | Cc1ccc2c(N3CCN(CCc4cccc(N5CCNC5=O)c4)CC3)cccc2n1 | – | 0 | – | – | – | – | – | – | – | – | – | – | – | – | 0 | 0 | Dose-dependent effect | –
4 | Cc1ccc2c(N3CCN(CCc4cccc(N5CCNC5=O)c4)CC3)cccc2n1 [GSK163090] | – | – | 12600 nM | > 5010 nM | – | – | – | – | – | 1580 nM | – | – | – | – | – | – | – | fraction unbound at 1 ug/mL [16]: 0.045; fraction unbound at 1 ug/mL [17]: 0.041; IC50 (Cytochrome P450 2C9): 60000 nM; IC50 (Cytochrome P450 2C19): 76000 nM; IC50 [18]: 25.1 nM; IC50 [19]: 25.1 nM; IC50 (Cytochrome P450 3A4 [20]): 21000 nM; IC50 (Cytochrome P450 3A4 [21]): 67000 nM; IC50 (Cytochrome P450 1A2): 96000 nM; IC50 (Cytochrome P450 3A4 [22]): 21000 nM; IC50 (Cytochrome P450 3A4 [23]): 21000 nM; fraction unbound at 1 ug/mL [24]: 0.041; IC50 (Cytochrome P450 2D6): 86000 nM
5 | Cc1ccc2c(N3CCN(CCc4cccc(NS(C)(=O)=O)c4)CC3)cccc2n1 | – | 0 | – | – | Active | – | – | – | – | – | – | – | – | – | 0.1 | – | Dose-dependent effect | –
